Laboratory results taken from ChEMBL document CHEMBL5058577, “EUbOPEN Chemogenomics Library 2 (Multiplex)” (2022).

Tested on: Fibroblast
Experiment: Multiplex assay against human fibroblast
Type: toxicity, cell-based
Procedure, shortened: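 Per cents of healthy-nucleus cells form the tubulin, mitochondrial-mass and membrane-permeability phenotype values. Live cells were stained at seeding with Hoechst33342, BioTracker Green Microtubule Cytoskeleton Dye, MitoTracker Red and Annexin V Alexa Fluor 680. After compound addition they were imaged on a CQ1 microscope at 37°C and 5% CO2, and CellPathfinder machine-learning gating split them into Hoechst high-intensity objects or normal cells, normal cells into healthy, pyknosed or fragmented nuclei, and pyknosed cells into mitotic or apoptotic.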

[1] = 12 h, 1 µM, compound concentration 1 uM, replicate 1
[2] = 12 h, 1 µM, compound concentration 1 uM, replicate 2
[3] = 12 h, 10 µM, compound concentration 10 uM, replicate 1
[4] = 12 h, 10 µM, compound concentration 10 uM, replicate 2
[5] = 24 h, 1 µM, compound concentration 1 uM, replicate 1
[6] = 24 h, 1 µM, compound concentration 1 uM, replicate 2
[7] = 24 h, 10 µM, compound concentration 10 uM, replicate 1
[8] = 24 h, 10 µM, compound concentration 10 uM, replicate 2
[9] = 48 h, 1 µM, compound concentration 1 uM, replicate 1
[10] = 48 h, 1 µM, compound concentration 1 uM, replicate 2
[11] = 48 h, 10 µM, compound concentration 10 uM, replicate 1
[12] = 48 h, 10 µM, compound concentration 10 uM, replicate 2

## C[C@H]1[C@H]2CC[C@H]3[C@@H]4CC=C5C[C@@H](N(C)C)CC[C@]5(C)[C@H]4CC[C@]23CN1C [CONESSINE]
[1]
  Population Apoptotic (%): 45%
  Population Fragmented Nuclei (%): 15%
  Population Healthy Nuclei (%): 73%
  Population Hoechst High Intensity Objects (%): 1%
  Population Membrane Permeable-Phenotype (%): 0%
  Population Mitochondria Different-Phenotype (%): 8%
  Population Mitotic Cells (%): 55%
  Population Normal (%): 98%
  Population Pyknosed Nuclei (%): 11%
  Population Tubulin-Different-Phenotype (%): 19%
  Total Cell Count: 174
[2]
  Population Apoptotic (%): 29%
  Population Fragmented Nuclei (%): 33%
  Population Healthy Nuclei (%): 41%
  Population Hoechst High Intensity Objects (%): 2%
  Population Membrane Permeable-Phenotype (%): 7%
  Population Mitochondria Different-Phenotype (%): 2%
  Population Mitotic Cells (%): 70%
  Population Normal (%): 97%
  Population Pyknosed Nuclei (%): 24%
  Population Tubulin-Different-Phenotype (%): 46%
  Total Cell Count: 101
[3]
  Population Apoptotic (%): 37%
  Population Fragmented Nuclei (%): 26%
  Population Healthy Nuclei (%): 60%
  Population Hoechst High Intensity Objects (%): 3%
  Population Membrane Permeable-Phenotype (%): 5%
  Population Mitochondria Different-Phenotype (%): 10%
  Population Mitotic Cells (%): 62%
  Population Normal (%): 96%
  Population Pyknosed Nuclei (%): 13%
  Population Tubulin-Different-Phenotype (%): 32%
  Total Cell Count: 189
[4]
  Population Apoptotic (%): 43%
  Population Healthy Nuclei (%): 45%
  Population Membrane Permeable-Phenotype (%): 8%
  Population Mitochondria Different-Phenotype (%): 4%
  Population Mitotic Cells (%): 56%
  Population Pyknosed Nuclei (%): 28%
  Population Tubulin-Different-Phenotype (%): 58%
  Total Cell Count: 110
[5]
  Population Apoptotic (%): 43%
  Population Fragmented Nuclei (%): 13%
  Population Healthy Nuclei (%): 73%
  Population Hoechst High Intensity Objects (%): 2%
  Population Membrane Permeable-Phenotype (%): 1%
  Population Mitochondria Different-Phenotype (%): 4%
  Population Mitotic Cells (%): 56%
  Population Normal (%): 97%
  Population Pyknosed Nuclei (%): 13%
  Population Tubulin-Different-Phenotype (%): 22%
  Total Cell Count: 175
[6]
  Population Apoptotic (%): 40%
  Population Fragmented Nuclei (%): 27%
  Population Healthy Nuclei (%): 48%
  Population Hoechst High Intensity Objects (%): 4%
  Population Membrane Permeable-Phenotype (%): 13%
  Population Mitochondria Different-Phenotype (%): 6%
  Population Mitotic Cells (%): 59%
  Population Normal (%): 95%
  Population Pyknosed Nuclei (%): 24%
  Population Tubulin-Different-Phenotype (%): 61%
  Total Cell Count: 95
[7]
  Population Apoptotic (%): 64%
  Population Fragmented Nuclei (%): 28%
  Population Healthy Nuclei (%): 61%
  Population Hoechst High Intensity Objects (%): 3%
  Population Membrane Permeable-Phenotype (%): 1%
  Population Mitochondria Different-Phenotype (%): 7%
  Population Mitotic Cells (%): 35%
  Population Normal (%): 96%
  Population Pyknosed Nuclei (%): 9%
  Population Tubulin-Different-Phenotype (%): 27%
  Total Cell Count: 190
[8]
  Population Apoptotic (%): 36%
  Population Healthy Nuclei (%): 39%
  Population Hoechst High Intensity Objects (%): 2%
  Population Membrane Permeable-Phenotype (%): 7%
  Population Mitotic Cells (%): 63%
  Population Normal (%): 97%
  Population Pyknosed Nuclei (%): 32%
  Population Tubulin-Different-Phenotype (%): 60%
  Total Cell Count: 106
[9]
  Population Apoptotic (%): 50%
  Population Fragmented Nuclei (%): 17%
  Population Healthy Nuclei (%): 73%
  Population Hoechst High Intensity Objects (%): 5%
  Population Membrane Permeable-Phenotype (%): 0%
  Population Mitochondria Different-Phenotype (%): 3%
  Population Mitotic Cells (%): 50%
  Population Normal (%): 94%
  Population Pyknosed Nuclei (%): 9%
  Population Tubulin-Different-Phenotype (%): 27%
  Total Cell Count: 178
[10]
  Population Apoptotic (%): 47%
  Population Fragmented Nuclei (%): 37%
  Population Healthy Nuclei (%): 45%
  Population Hoechst High Intensity Objects (%): 0%
  Population Membrane Permeable-Phenotype (%): 17%
  Population Mitochondria Different-Phenotype (%): 8%
  Population Mitotic Cells (%): 52%
  Population Normal (%): 99%
  Population Pyknosed Nuclei (%): 16%
  Population Tubulin-Different-Phenotype (%): 63%
  Total Cell Count: 104
[11]
  Population Apoptotic (%): 66%
  Population Fragmented Nuclei (%): 26%
  Population Healthy Nuclei (%): 62%
  Population Hoechst High Intensity Objects (%): 6%
  Population Membrane Permeable-Phenotype (%): 0%
  Population Mitochondria Different-Phenotype (%): 4%
  Population Mitotic Cells (%): 33%
  Population Normal (%): 93%
  Population Pyknosed Nuclei (%): 10%
  Population Tubulin-Different-Phenotype (%): 25%
  Total Cell Count: 190
[12]
  Population Apoptotic (%): 27%
  Population Fragmented Nuclei (%): 29%
  Population Healthy Nuclei (%): 48%
  Population Hoechst High Intensity Objects (%): 2%
  Population Membrane Permeable-Phenotype (%): 8%
  Population Mitochondria Different-Phenotype (%): 6%
  Population Mitotic Cells (%): 72%
  Population Normal (%): 97%
  Population Pyknosed Nuclei (%): 22%
  Population Tubulin-Different-Phenotype (%): 62%
  Total Cell Count: 102
